Experimental data reported in ChEMBL document CHEMBL1139971, “RXR-LXR heterodimer modulators for the potential treatment of dyslipidemia” (Bioorg Med Chem Lett, 2007).
Active and inactive are the calls of the source. The rule behind the calls is not given here.

Key:
[1] = target: T1, Retinoic acid receptor RXR-alpha (Homo sapiens, UniProt P19793); test: (§1) Activity at RXRalpha by GAL4DNA cotransfection assay
T1 sequence (P19793 whole entry): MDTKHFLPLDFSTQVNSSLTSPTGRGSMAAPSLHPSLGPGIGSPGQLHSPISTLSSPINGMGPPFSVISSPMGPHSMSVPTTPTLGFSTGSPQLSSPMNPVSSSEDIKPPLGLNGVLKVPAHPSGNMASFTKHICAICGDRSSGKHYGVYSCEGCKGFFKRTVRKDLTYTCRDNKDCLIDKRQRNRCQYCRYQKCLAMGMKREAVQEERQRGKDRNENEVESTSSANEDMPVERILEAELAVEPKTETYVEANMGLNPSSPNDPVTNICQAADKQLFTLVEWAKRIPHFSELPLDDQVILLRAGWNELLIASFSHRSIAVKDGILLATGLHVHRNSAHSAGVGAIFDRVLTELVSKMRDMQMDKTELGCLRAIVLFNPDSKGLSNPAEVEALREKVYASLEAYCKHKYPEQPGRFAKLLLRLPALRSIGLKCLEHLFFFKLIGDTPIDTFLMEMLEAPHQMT
Outline: (§2)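 RXRα co-transfection assay using the yeast GAL4 DNA-binding domain fused to the RXRα ligand-binding domain, with a yeast promoter driving luciferase. EC50 is reported, and efficacy is given as % maximal activation versus the reference RXR agonist.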

[2] = Activity at RXR-PPARgamma heterodimer in primary human preadipocytes assessed as induction of adipocytes fatty acid binding protein by bDNA assay; assay type: cell-based
[3] = Activity at RXR-LXR heterodimer in human THP1 cells assessed as induction of ABCA1 mRNA; assay type: cell-based; conditions: THP-1
[4] = target: T2, Retinoic acid receptor RXR-alpha (Homo sapiens) (UniProt P19793); test: Activity at RXRalpha by GAL4DNA cotransfection assay relative to 5-((3-(1-ethyl-4,4,6-trimethyl-2-oxo-1,2,3,4-tetrahydroquinolin-7-yl)-4-(trifluoromethoxy)phenyl)methylene)thiazolidine-2,4-dione; outline: as §2
T2 sequence (whole entry): T1 sequence (P19793 whole entry)

THP-1 = test: Activation of RXR-LXR heterodimer in human THP1 cells assessed as induction of ABCA1 mRNA relative to 5-((3-(1-ethyl-4,4,6-trimethyl-2-oxo-1,2,3,4-tetrahydroquinolin-7-yl)-4-(trifluoromethoxy)phenyl)methylene)thiazolidine-2,4-dione; assay type: cell-based; design: concentration or dose not given beside the values
Homo sapiens [5] = species: Homo sapiens; test: Activity at RXR-PPARgamma in primary human preadipocytes assessed as induction of adipocytes fatty acid binding protein by bDNA assay relative to 5-((3-(1-ethyl-4,4,6-trimethyl-2-oxo-1,2,3,4-tetrahydroquinolin-7-yl)-4-(trifluoromethoxy)phenyl)methylene)thiazolidine-2,4-dione; assay type: cell-based
Rattus norvegicus [6] = test: Effect on serum cholesterol level in high cholesterol diet fed Sprague-Dawley rat at 1 mg/kg, po after 8 days relative to control; assay type: functional
Outline: (§3)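 Male Sprague–Dawley rats were fed a high-cholesterol atherogenic diet ad libitum. After 6 days on the diet, oral dosing began at 0.3, 1, 3 or 10 mg/kg in 15% hydroxypropyl β-cyclodextrin, pH 10, for 8 days total. Serum total cholesterol, HDL-C, LDL-C and triglycerides and plasma Cmax were measured. Groups are compared with vehicle as mean ± SEM by one-way ANOVA with Dunnett's test.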

Rattus norvegicus [7] = test: Effect on serum triglyceride level in high cholesterol diet fed Sprague-Dawley rat at 1 mg/kg, po after 8 days relative to control; assay type: functional; outline: as §3
Homo sapiens [8] = species: Homo sapiens; test: Activity at RXR-PPARgamma in primary human preadipocytes assessed as induction of adipocytes fatty acid binding protein by bDNA assay relative to rosiglitazone; assay type: cell-based
Rattus norvegicus [9] = test: Effect on serum HDL-C level in high cholesterol diet fed Sprague-Dawley rat at 1 mg/kg, po after 8 days relative to control; assay type: functional; outline: as §3
Rattus norvegicus [10] = test: Effect on serum LDL-C level in high cholesterol diet fed Sprague-Dawley rat at 1 mg/kg, po after 8 days relative to control; assay type: functional; outline: as §3
[11] = target: T2, Retinoic acid receptor RXR-alpha (Homo sapiens); test: as §1; outline: as §2
Rattus norvegicus [12] = test: Effect on serum triglyceride level in high cholesterol diet fed Sprague-Dawley rat at 10 mg/kg, po after 8 days relative to control; assay type: functional; outline: as §3
Rattus norvegicus [13] = test: Effect on serum HDL-C level in high cholesterol diet fed Sprague-Dawley rat at 10 mg/kg, po after 8 days relative to control; assay type: functional; outline: as §3
Rattus norvegicus [14] = test: Effect on serum LDL-C level in high cholesterol diet fed Sprague-Dawley rat at 0.3 mg/kg, po after 8 days relative to control; assay type: functional; outline: as §3
[15] = Oral bioavailability in Sprague-Dawley rat at 3 mg/kg; assay type: ADME, organism-based; conditions: in vivo
Outline: (§4)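 Sprague–Dawley rats dosed at 3 mg/kg in 10% hydroxypropyl β-cyclodextrin (pH 10). Oral bioavailability, Cmax, AUC and terminal half-life were taken from the plasma profile.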

[16] = Cmax in high cholesterol diet fed Sprague-Dawley rat at 10 mg/kg, po; assay type: ADME, organism-based; design: dose 10 mg/kg, route oral; conditions: in vivo; outline: as §3
Rattus norvegicus [17] = test: Effect on serum HDL-C level in high cholesterol diet fed Sprague-Dawley rat at 3 mg/kg, po after 8 days relative to control; assay type: functional; outline: as §3
[18] = AUC in Sprague-Dawley rat at 3 mg/kg; assay type: ADME, organism-based; design: dose 3 mg/kg; conditions: plasma; outline: as §4
Rattus norvegicus [19] = test: Effect on serum LDL-C level in high cholesterol diet fed Sprague-Dawley rat at 3 mg/kg, po after 8 days relative to control; assay type: functional; outline: as §3
Rattus norvegicus [20] = test: Effect on serum triglyceride level in high cholesterol diet fed Sprague-Dawley rat at 3 mg/kg, po after 8 days relative to control; assay type: functional; outline: as §3
[21] = Half life in Sprague-Dawley rat at 3 mg/kg; assay type: ADME, organism-based; design: dose 3 mg/kg; conditions: in vivo; outline: as §4
Rattus norvegicus [22] = test: Effect on serum cholesterol level in high cholesterol diet fed Sprague-Dawley rat at 0.3 mg/kg, po after 8 days relative to control; assay type: functional; outline: as §3
Mus musculus = species: Mus musculus; test: Decrease in blood glucose level in db/db mouse after 11 days; assay type: functional, organism-based
Outline: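 db/db mice, a diabetes model, were treated for 11 days and blood glucose was monitored.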

Rattus norvegicus [23] = test: Effect on serum HDL-C level in high cholesterol diet fed Sprague-Dawley rat at 0.3 mg/kg, po after 8 days relative to control; assay type: functional; outline: as §3
Rattus norvegicus [24] = test: Effect on serum cholesterol level in high cholesterol diet fed Sprague-Dawley rat at 3 mg/kg, po after 8 days relative to control; assay type: functional; outline: as §3
Rattus norvegicus [25] = test: Effect on serum LDL-C level in high cholesterol diet fed Sprague-Dawley rat at 10 mg/kg, po after 8 days relative to control; assay type: functional; outline: as §3
Rattus norvegicus [26] = test: Effect on serum cholesterol level in high cholesterol diet fed Sprague-Dawley rat at 10 mg/kg, po after 8 days relative to control; assay type: functional; outline: as §3
[27] = Cmax in Sprague-Dawley rat at 3 mg/kg; assay type: ADME, organism-based; design: dose 3 mg/kg; conditions: in vivo; outline: as §4
[28] = Cmax in high cholesterol diet fed Sprague-Dawley rat at 0.3 mg/kg, po; assay type: ADME, organism-based; design: dose 0.3 mg/kg, route oral; conditions: in vivo; outline: as §3
Rattus norvegicus [29] = test: Effect on serum triglyceride level in high cholesterol diet fed Sprague-Dawley rat at 0.3 mg/kg, po after 8 days relative to control; assay type: functional; outline: as §3

## CCCN1C(=O)CC(C)(C)c2cc(C)c(-c3cc(/C=C/C(=O)O)ccc3OC(F)(F)F)cc21
[1]
  EC50: 2.1 nM
[2]
  EC50: 131 nM
[3]
  EC50: > 3000 nM
[4]
  Activity: 83%

## CCN1C(=O)CC(C)(C)c2cc(C)c(-c3ccc(/C=C/C(=O)O)cc3OC(F)(F)F)cc21
[3]
  EC50: > 3000 nM

## Cc1cc2c(cc1-c1cc(/C=C/C(=O)O)ccc1OC(F)(F)F)N(CC(F)(F)F)C(=O)CC2(C)C
[1]
  EC50: 1.8 nM
[2]
  EC50: 126 nM
[3]
  EC50: > 3000 nM
[4]
  Activity: 94%

## CCN1C(=O)OC(C)(C)c2cc(C)c(-c3cc(/C=C/C(=O)O)ccc3OC(F)(F)F)cc21
[3]
  EC50: > 3000 nM

## CCN1C(=O)CC(C)(C)c2cc(C)c(-c3ccc(/C=C/C(=O)O)o3)cc21
[1]
  EC50: > 10000 nM
[3]
  EC50: > 3000 nM

## CCN1C(=O)C(C)(C)Oc2cc(C)c(-c3cc(/C=C/C(=O)O)ccc3OC(F)(F)F)cc21
[1]
  EC50: 173 nM
THP-1
  Activity: 79%
[3]
  EC50: 39.7 nM
[4]
  Activity: 78%

## CCn1c(=O)c2c(c3ccc(-c4cc(/C=C/C(=O)O)ccc4OC(F)(F)F)cc31)CCC2
[1]
  EC50: 1600 nM
[3]
  EC50: > 3000 nM

## Cc1cc2c(cc1-c1cc(/C=C/C(=O)O)ccc1OCC(F)(F)F)N(C(C)C)C(=O)CC2(C)C
[1]
  EC50: 18.3 nM
[2]
  EC50: > 3000 nM
THP-1
  Activity: 32%
Homo sapiens [5]
  Activity: 149%
[3]
  EC50: 44 nM
[4]
  Activity: 64%

## Cc1cc2c(cc1-c1cc(/C=C/C(=O)O)ccc1OC(F)(F)F)N(C(C)C)C(=O)CC2(C)C
THP-1
  Activity: 70%
[3]
  EC50: 10 nM

## CCN1C(=O)CC(C)(C)c2cc(C)c(-c3cc(/C=C4\SC(=O)NC4=O)ccc3OC(F)(F)F)cc21
Rattus norvegicus [6]
  Activity: 371 mg/dL
[1]
  EC50: 0.9 nM
Rattus norvegicus [7]
  Activity: 216 mg/dL
Homo sapiens [8]
  Activity: 25%
[2]
  EC50: 139 nM
Rattus norvegicus [9]
  Activity: 41 mg/dL
[3]
  EC50: 180 nM
Rattus norvegicus [10]
  Activity: 126 mg/dL

## CCN1C(=O)CC(C)(C)c2cc(C)c(-c3ccc(/C=C/C(=O)O)s3)cc21
[1]
  EC50: 1200 nM
[3]
  EC50: > 3000 nM

## CCn1c(=O)c2c(c3cc(-c4cc(/C=C/C(=O)O)ccc4OC(F)(F)F)ccc31)CCC2
[1]
  EC50: 96.6 nM
[3]
  EC50: > 3000 nM
[4]
  Activity: 125%

## CCN1C(=O)CC(C)(C)c2cc(C)c(-c3cc(/C=C/C(=O)O)ccc3OC)cc21
[3]
  EC50: 975 nM

## Cc1cc2c(cc1-c1cc(/C=C/C(=O)O)ccc1OC(F)(F)F)N(C)C(=O)CC2(C)C
[1]
  EC50: 24.3 nM
THP-1
  Activity: 56%
[3]
  EC50: 200 nM

## Cc1cc2c(cc1-c1cc(/C=C/C(=O)O)ccc1OC(F)(F)F)NC(=O)CC2(C)C
[11]
  Activity: inactive
[3]
  EC50: > 3000 nM

## CCN1C(=O)C(C)Oc2cc(C)c(-c3cc(/C=C/C(=O)O)ccc3OC(F)(F)F)cc21 (stereo not drawn)
[3]
  EC50: > 3000 nM

## CCN1C(=O)CN(C(C)C)c2cc(C)c(-c3cc(/C=C/C(=O)O)ccc3OC(F)(F)F)cc21
[3]
  EC50: > 3000 nM

## CCN1C(=O)C(C)(C)Oc2cc(C)c(-c3cc(/C(C)=C/C(=O)O)ccc3OC(F)(F)F)cc21
[2]
  EC50: > 3000 nM
THP-1
  Activity: 76%
Homo sapiens [5]
  Activity: 240%
[3]
  EC50: 163 nM
[4]
  Activity: 86%

## CCN1C(=O)CC(C)(C)c2cc(C)c(-c3cc(/C=C/C(=O)O)ccc3OC(F)(F)F)cc21
[1]
  EC50: 1.8 nM
THP-1
  Activity: 81%
[3]
  EC50: 3.6 nM

## CCN1C(=O)CC(C)(C)c2cc(C)c(-c3cc(/C=C/C(=O)O)ccc3OCC(F)(F)F)cc21
Rattus norvegicus [12]
  Activity: 175 mg/dL
Rattus norvegicus [13]
  Activity: 41 mg/dL
Rattus norvegicus [14]
  Activity: 134 mg/dL
Rattus norvegicus [6]
  Activity: 440 mg/dL
[15]
  bioavailability: 51%
[16]
  Cmax: 2120 ng/mL
Rattus norvegicus [17]
  Activity: 34 mg/dL
[1]
  EC50: 67.3 nM
Rattus norvegicus [7]
  Activity: 182 mg/dL
[18]
  AUC: 5520 ng·h/mL
[2]
  EC50: > 3000 nM
Rattus norvegicus [19]
  Activity: 102 mg/dL
Rattus norvegicus [20]
  Activity: 249 mg/dL
[21]
  half-life: 4.6 h
Rattus norvegicus [22]
  Activity: 382 mg/dL
Mus musculus
  Activity: inactive
Rattus norvegicus [23]
  Activity: 16 mg/dL
Rattus norvegicus [24]
  Activity: 302 mg/dL
Rattus norvegicus [9]
  Activity: 38 mg/dL
THP-1
  Activity: 60%
Rattus norvegicus [25]
  Activity: 126 mg/dL
Rattus norvegicus [26]
  Activity: 349 mg/dL
[3]
  EC50: 296 nM
[27]
  Cmax: 844 ng/mL
[28]
  Cmax: 61 ng/mL
Rattus norvegicus [10]
  Activity: 151 mg/dL
[4]
  Activity: 76%
Rattus norvegicus [29]
  Activity: 341 mg/dL
